Data as given in PubChem BioAssay.
Activity calls are given as the source filed them.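 Rule for the calls: active = growth inhibition above a set limit, 3 SD over mean compound inhibition, in both replicates (cut at about 43% in these data); inconclusive = above the limit in only one replicate; inactive = at or below the limit in both replicates.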

Assay: S. cerevisiae growth inhibition in restrictive medium, OD615, pilot screen, restrictive growth control, yeast lifespan reduction project (AID 706);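 note: modified DeaD lifespan yeast strain shifted to restrictive glucose medium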
Conditions: OD615, 48 h, at 10 µM, stronger effect = higher value
Outline: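 Assay system: engineered S. cerevisiae DeaD strain; Buffer or medium: CSMM-D glucose medium; Dosing: 10 µM compound, 0.25% DMSO; Times: cell pre-growth 4 h, compound exposure 48 h, 30 °C; Detection: absorbance (optical density) measured at 615 nm.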

| Compound | growth inhibition |
| --- | --- |
| COc1ccc(C2C(C(=O)N3CCOCC3)CCC(=O)N2c2cc(OC)c(OC)c(OC)c2)cc1 (stereo not given) | -12.3% (inactive) |
| COc1ccccc1C(=O)Nc1nnc(-c2ccc3c(c2)CCCC3)o1 | 7.12% (inactive) |
| CCc1ccc(NC(=O)C2CC=CCC2C(=O)O)cc1 (stereo not given) | 5.45% (inactive) |
| O=C(Cn1cc2c(n1)CCCCC2)Nc1ccc(F)cc1F | 4.12% (inactive) |
| Nc1c(C(=O)c2ccc(Br)s2)oc2ccccc12 | -4.51% (inactive) |
| O=C1c2ccccc2C(Nc2cccnc2)N1Cc1ccc2c(c1)OCO2 (stereo not given) | 3.33% (inactive) |
| Cn1c(Cn2c(=O)sc3ccccc32)nnc1SCC(=O)N1CCCCCC1 | -23.5% (inactive) |
| CCS(=O)(=O)N1CCN(Cc2nc3ccccc3c(=O)[nH]2)CC1 | -14.4% (inactive) |
| Cc1cccc(OCc2nnc(SCC(=O)NCCc3ccccc3)o2)c1 | -15.6% (inactive) |
| CC(=O)Nc1ccc(NC2(C)C(=O)c3ccccc3C2=O)cc1 | -3.77% (inactive) |
| COC(=O)c1cn(C(C)C(=O)NCc2ccco2)c2ccccc12 (stereo not given) | -23.6% (inactive) |
| O=C1N2CN(C(c3ccccc3)c3ccccc3)CN=C2SC1(CO)CO | -4.68% (inactive) |
| CC(C)N1C(=O)CCC1C(=O)NCc1ccccc1Cl (stereo not given) | -6.72% (inactive) |
| O=C(COC(=O)c1ccc(S(=O)(=O)NCc2ccco2)cc1)Nc1ccccc1OC(F)F | -12.5% (inactive) |
| Cn1c(NC(=O)CC(C)(C)C)cc(=O)n(C)c1=O | -7.82% (inactive) |
| O=C(Nc1ccc2oc(-c3ccccc3)nc2c1)c1ccncc1 | -10.5% (inactive) |
| Cc1nccn1-c1ncnc2sc3c(c12)CCCC3 | 0.84% (inactive) |
| O=C(c1ccc2snnc2c1)N1CCCC1 | -4.86% (inactive) |
| CCC(Oc1ccccc1)C(=O)Nc1cc(C)on1 (stereo not given) | -7.2% (inactive) |
| Cc1cc(C)n(Cc2ccccc2F)c(=O)c1C#N | -16.5% (inactive) |

| Compound | growth inhibition |
| --- | --- |
| CC(=O)C1=C(O)C(=O)N(CC(=O)O)C1c1ccccc1Cl (stereo not given) | 9.59% (inactive) |
| O=C(C(c1ccccc1)c1ccccc1)N1CCOCC1 | 1.92% (inactive) |
| Cc1cccc(N2CCN(C(=O)C3CCCN(S(=O)(=O)c4cccc5cccnc45)C3)CC2)c1C (stereo not given) | 12.1% (inactive) |
| O=C(Cn1cc2c(n1)CCCCC2)N1CCCCC1 | -5.9% (inactive) |
| c1ccc(OCc2nn3c(-c4ccccn4)nnc3s2)cc1 | 34% (inactive) |
| Cc1ccc(Cl)cc1N1CCN(C(=O)CCC(=O)O)CC1 | -29.2% (inactive) |
| Clc1ccc(-c2nc(-c3ccccn3)no2)cc1Cl | 0.26% (inactive) |
| O=C(c1ccccc1)c1cccc(NC(=O)c2ccco2)c1 | -5.33% (inactive) |
| Cc1noc(NS(=O)(=O)c2ccc(NC(=O)CCn3c(=O)oc4ccccc43)cc2)c1C | -7.86% (inactive) |
| Cc1noc(C)c1CSCC(=O)OCC(=O)NC1CCCCC1 | 2.07% (inactive) |
| O=C(CCc1nc2ccccc2[nH]1)NCc1ccc2c(c1)OCO2 | -4.06% (inactive) |
| Nc1c(Br)cc(Br)c(N2CCCC2=O)c1Br | -7.93% (inactive) |
| C1=C(N2CCOCC2)/C(=C/c2nc3ccccc3[nH]2)CC1 | 19.2% (inactive) |
| COc1ccc(C(C)(C)C)cc1NC(=O)COC(=O)c1cnc(C)cn1 | -5.05% (inactive) |
| COc1ccccc1NC(=O)Nc1ccc(Br)cn1 | -15.5% (inactive) |
| Cc1onc(-c2ccccc2Cl)c1C(=O)N(C)C1CCCCC1 | -9.2% (inactive) |
| CSC1=N/C(=C\c2ccccc2F)C(=O)S1 | -24.4% (inactive) |
| Cc1nc2cc(-c3cccc(F)c3)nn2c(C)c1CCC(=O)N1CCN(c2ccccn2)CC1 | 3.5% (inactive) |
| COC(=O)c1c(NC(=O)CCN2CCOCC2)sc2c1CCCC2 | -2.81% (inactive) |
| CCOCCCNC(=O)C(NC(=O)CNC(C)=O)c1ccc(Cl)cc1 (stereo not given) | -12.2% (inactive) |
